Results collected from several papers.
Lines come from different studies, so protocols differ.
Target: Homeodomain-interacting protein kinase 2 (HIPK2, Homo sapiens, UniProt Q9H2X6)

SMILES	read-out	action	method	tested at	measurement	value
O=c1[nH]c2ccccc2n1C1CCN(Cc2ccc(-c3[nH]c4cc5ncnc5cc4nc3-c3ccccc3)cc2)CC1	cell-free assay	–	–	0.5 µM	remaining signal	110%
Nc1ncc(-c2nc(N3CCOCC3)nc(N3CCOCC3)n2)c(C(F)F)n1	binding	–	competition with immobilised ligand	10 µM	remaining binding	59%
N#CC1(c2ccccn2)CCN(Cc2cc(C(=O)O)c(=O)n3ccccc23)CC1	cell-free assay	–	competition with immobilised ligand	1 µM	remaining binding	66%
COc1ncccc1-c1cnn2ccc(N3CCN(C(=O)OC(C)C)CC3)nc12	binding	–	competition with immobilised ligand	1 µM	remaining binding	88%
Cn1cc(-c2cc(F)cc(N3CCn4c(cc5c4CCCC5)C3=O)c2CO)cc(Nc2ccc(N3CCN(C4COC4)CC3)cn2)c1=O	enzyme activity	inhibitor	–	0.1 µM	inhibition	9%
Cn1cncc1[C@@](O)(COc1ccc(C#N)cc1-c1ccc(OC(F)(F)F)cc1)c1ccc(C#N)cc1	cell-free assay	–	competition with immobilised ligand	1 µM	remaining binding	100%
Cc1nn(C)cc1-c1nc2c(N3CCN(Cc4ccc(Cl)cc4)CC3)c(Cl)cnc2[nH]1	binding	–	competition with immobilised ligand	1 µM	remaining binding	70%
Cn1cc(-c2cccc(N3CCc4c(sc5c4CC(C)(C)C5)C3=O)c2CO)cc(Nc2ccncn2)c1=O	enzyme activity	inhibitor	–	1 µM	inhibition	-4%
CC(C)(C)c1cc(C=C(C#N)C#N)cc(Br)c1O	enzyme activity	inhibitor	–	0.5 µM	remaining activity	110%
